ChEMBL document CHEMBL1949532, “Novel dendrimeric lipopeptides with antifungal activity” (Bioorg Med Chem Lett, 2012)
≈ marks a conversion by molar mass, not a printed value. Residues, ends and D or L forms follow the SMILES beside them. Groups on a side chain read outwards from the residue. *: point of attachment. Cbz = O=C(OCc1ccccc1)*

Assays:
[1] = system: Staphylococcus aureus; assay: Antibacterial activity against Staphylococcus aureus ATCC 25923 after 18 to 24 hrs by serial broth microdilution susceptibility test; format: functional
In short: (§1)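 MIC determined by serial microdilution in microplates. Candida inocula were prepared in L-glutamine-deficient RPMI-1640 medium.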

[2] = system: Pseudomonas aeruginosa; assay: Antibacterial activity against Pseudomonas aeruginosa ATCC 27853 after 18 to 24 hrs by serial broth microdilution susceptibility test; format: functional; in short: as §1
[3] = system: Escherichia coli; assay: Antibacterial activity against Escherichia coli ATCC 25922 after 18 to 24 hrs by serial broth microdilution susceptibility test; format: functional; in short: as §1
[4] = system: Staphylococcus aureus; assay: Antibacterial activity against Staphylococcus aureus ATCC 43300 after 18 to 24 hrs by serial broth microdilution susceptibility test; format: functional; in short: as §1
[5] = system: Klebsiella pneumoniae subsp. pneumoniae; assay: Antibacterial activity against Klebsiella pneumoniae subsp. pneumoniae ATCC 13882 after 18 to 24 hrs by serial broth microdilution susceptibility test; format: functional; in short: as §1
[6] = system: Bordetella bronchiseptica; assay: Antibacterial activity against Bordetella bronchiseptica ATCC 4617 after 18 to 24 hrs by serial broth microdilution susceptibility test; format: functional; in short: as §1
[7] = system: Acinetobacter baumannii; assay: Antibacterial activity against Acinetobacter baumannii ATCC 19606 after 18 to 24 hrs by serial broth microdilution susceptibility test; format: functional; details: ATCC 19606 = CIP 70.34 = JCM 6841; in short: as §1
[8] = system: Escherichia coli; assay: Antibacterial activity against Escherichia coli ATCC BAA-198 after 18 to 24 hrs by serial broth microdilution susceptibility test; format: functional; in short: as §1
[9] = system: Candida albicans; assay: Antifungal activity against Candida albicans ATCC 90028 after 24 to 48 hrs by serial broth microdilution susceptibility test; format: functional; in short: as §1
[10] = system: Candida parapsilosis; assay: Antifungal activity against Candida parapsilosis ATCC 22019 after 24 to 48 hrs by serial broth microdilution susceptibility test; format: functional; details: Lodderomyces parapsilosis; in short: as §1
[11] = system: Pichia kudriavzevii; assay: Antifungal activity against Candida krusei ATCC 6258 after 24 to 48 hrs by serial broth microdilution susceptibility test; format: functional; in short: as §1
[12] = Toxicity in human erythrocytes assessed as hemolysis at above MIC after 30 mins by spectrophotometry; format: cell-based; details: erythrocyte, 0.5 h
In short: (§2)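 Human erythrocytes suspended in PBS were exposed to lipopeptides at 0.001–0.4 mmol/l and hemolysis was measured.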

[13] = Toxicity in human erythrocytes suspended in L-glutamine deficient RPMI-1640 assessed as hemolysis after 30 mins by spectrophotometry relative to human erythrocytes suspended in PBS buffer; format: cell-based; details: erythrocyte, 0.5 h
In short: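 Hemolysis was measured for human erythrocytes resuspended in L-glutamine-deficient RPMI-1640 (the Candida MIC medium) and compared with erythrocytes suspended in PBS.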

[14] = system: Candida albicans; assay: Antifungal activity against Candida albicans ATCC 10231 assessed as increase in intracellular potassium release after 30 mins; format: functional, organism-based
In short: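 Efflux of K+ from C. albicans cells was monitored continuously with a potassium-selective electrode. Release was expressed relative to a positive control, and EK50 was taken as the concentration releasing 50% of intracellular potassium.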

[15] = Toxicity in human erythrocytes assessed as hemolysis at 100 uM after 30 mins by spectrophotometry; format: cell-based, Erythrocyte; details: read-out: Activity; in short: as §2
[16] = Toxicity in human erythrocytes assessed as hemolysis at 50 uM after 30 mins by spectrophotometry; format: cell-based, Erythrocyte; details: read-out: Activity; in short: as §2
[17] = Inhibition of beta (1,3) glucan synthase in Candida albicans cell membrane using UDP-Glc as substrate assessed as aniline blue-glucan complex formation by microtiter-based fluorescence method
In short: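 β(1,3)-glucan synthase in the membrane fraction of C. albicans was assayed by a microtiter-based fluorescence method across a concentration range. Values are means of three independent experiments (SD); IC50 was determined.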

Compound | MIC [1] | MIC [2] | MIC [3] | MIC [4] | MIC [5] | MIC [6] | MIC [7] | MIC [8] | MIC [9] | MIC [10] | MIC [11] | Activity [12] | Activity [13] | EC50 [14] | hemolysis at 0.5 h, 100 µM [15] | hemolysis at 0.5 h, 50 µM [16] | IC50 [17]
CCCCCCCCCCCCNC(=O)[C@H](Cc1ccccc1)NC(=O)[C@H](CCCCNC(=O)[C@@H](N)CCCCN)NC(=O)[C@@H](N)CCCCN.Cl.Cl.Cl.Cl | 8 µM | 64 µM | 32 µM | 4 µM | > 256 µM | 8 µM | > 256 µM | 64 µM | 16 µM | 4 µM | 4 µM | Toxic | Non-toxic | – | – | – | –
NYSTATIN | – | – | – | – | – | – | – | – | – | – | – | – | – | 2.4 µM | – | – | –
CCCCCCCCNC(=O)[C@H](Cc1ccccc1)NC(=O)[C@H](CCCCNC(=O)[C@H](CCCCN)NC(=O)OCc1ccccc1Cl)NC(=O)[C@H](CCCCN)NC(=O)OCc1ccccc1Cl | 16 µM (≈ 16 µg/mL) | 32 µM (≈ 31.9 µg/mL) | 32 µM (≈ 31.9 µg/mL) | 16 µM (≈ 16 µg/mL) | 128 µM (≈ 128 µg/mL) | 8 µM (≈ 7.98 µg/mL) | > 256 µM | 32 µM (≈ 31.9 µg/mL) | 32 µM (≈ 31.9 µg/mL) | 16 µM (≈ 16 µg/mL) | 16 µM (≈ 16 µg/mL) | – | – | – | 10% | – | –
CCCCCCCCNC(=O)[C@H](Cc1ccccc1)NC(=O)[C@H](CCCCNC(=O)[C@H](CCCCN)NC(=O)OCc1ccccc1)NC(=O)[C@H](CCCCN)NC(=O)OCc1ccccc1 | 32 µM (≈ 29.7 µg/mL) | 32 µM (≈ 29.7 µg/mL) | 30 µM (≈ 27.9 µg/mL) | 16 µM (≈ 14.9 µg/mL) | 128 µM (≈ 119 µg/mL) | 8 µM (≈ 7.43 µg/mL) | 128 µM (≈ 119 µg/mL) | 8 µM (≈ 7.43 µg/mL) | 32 µM (≈ 29.7 µg/mL) | 16 µM (≈ 14.9 µg/mL) | 16 µM (≈ 14.9 µg/mL) | – | – | – | – | 10% | –
NCCCC[C@H](NC(=O)OCc1ccccc1)C(=O)NCCCC[C@H](NC(=O)[C@H](CCCCN)NC(=O)OCc1ccccc1)C(=O)N[C@@H](Cc1ccccc1)C(N)=O (Cbz-Lys-Lys([Lys-Cbz])-Phe-NH2) | > 144 µM | > 144 µM | > 144 µM | > 144 µM | > 144 µM | 144 µM (≈ 118 µg/mL) | > 144 µM | > 144 µM | > 128 µM | > 144 µM | > 144 µM | – | – | – | – | – | –
CC1(C)S[C@@H]2[C@H](NC(=O)Cc3ccccc3)C(=O)N2[C@H]1C(=O)O [PENICILLIN G] | 6.6 µM (≈ 2.21 µg/mL) | – | – | – | – | – | – | – | – | – | – | – | – | – | – | – | –
OC(Cn1cncn1)(Cn1cncn1)c1ccc(F)cc1F [FLUCONAZOLE] | – | – | – | – | – | – | – | – | 13 µM (≈ 3.98 µg/mL) | – | – | – | – | – | – | – | –
O=C/C=C/c1ccccc1 [CINNAMALDEHYDE] | – | – | – | – | – | – | – | – | – | – | – | – | – | – | – | – | 1150 µM
